Compound activity deposited in PubChem by several laboratories.
TROY signal inh = inhibitors of TROY-driven NF-kB signaling, primary screen, Q293 LMP1-TROYcd cells, NF-kB luciferase, uHTS | Q293 LMP1-TROYcd NF-kB luciferase reporter, 4 h | inhibition, % at 10 µM | hit rate 0.98% among 360,000 | AID 1347056, 2019;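 active = compounds whose plate-normalised and pattern-corrected inhibition of the luciferase reporter signal at the single screening dose is 50% or more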
Xi reactivation = activators of inactive X chromosome reactivation, primary screen, imaging, XiGFP fibroblasts, GFP high-content imaging, set 2. XiGFP mouse fibroblasts, % GFP-positive cells imaging, 3 d; cells co-treated with 5-aza-dC sensitizer; scaled so ellipticine positive control = 100%. activation, % at 7.58 µM. hit rate 0.055% among 360,000;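 active = mean normalized replicate activation at least 10% and every replicate at or above 10%; inconclusive = only one of the two criteria met; inactive = mean below 10% and not all replicates reach 10%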;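 also: 0% = median of on-plate neutral control wells and 100% = ellipticine 6 µM median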
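System: SV40-immortalized XiGFP fibroblast cells, line 68-5-11 / Incubation: 3-day compound exposure, then 15 min fixation at room temperature / Compound: single concentration per compound, delivered by pin transfer / Buffer or medium: DMEM plus 5-aza-dC sensitizer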
EWS-Fli block = EWS/Fli-driven NR0B1 reporter inhibitors, primary screen, A673 cells, NR0B1 luciferase, luminescence, MLPCN library | viability-normalised | AID 651661, 2012 | hit rate 0.67% among 350,000 | inhibition, % at 12.6 µM;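 active = mean inhibition of at least 50% after viability correction, with every replicate also passing that limit; inconclusive = mean reaches 50% but only one of two replicates passes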;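 also: firefly luciferase signal divided by Alamar Blue viability fluorescence both relative to DMSO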
TWEAK-Fn14 inh = inhibitors of TWEAK-Fn14 signaling, primary screen, luciferase reporter cells, uHTS. TWEAK-stimulated Fn14 reporter cells, luciferase luminescence, 8 h. inhibition, % at 10 µM. AID 1159606, 2016. hit rate 2% among 360,000; in the data active = inhibition above about 50%
FN deposit inh = inhibitors of fibronectin matrix deposition, primary screen, AH1F cells, Alexa488-fibronectin fluorescence, plate reader | AH1F fibroblasts, overnight | inhibition, % at 12.6 µM | hit rate 0.086% among 350,000;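 active = mean inhibition across replicates of 30% or more, regardless of how many single replicates reach that level; inconclusive = mean under 30% yet at least half of replicates reach 30%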;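 also: positive control wells lacked labelled fibronectin entirely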
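Test system: AH1F fibroblast monolayer depositing Alexa488-labelled fibronectin into matrix. Input: 10000 cells per well. Technique: fluorescence, ex 485 nm, em 525 nm. Buffer or medium: DMEM plus 2% serum, read in PBS. Timing: 1 h cell adhesion before compound, then overnight fibronectin incubation. Compound: single dose, pinned. Read-out basis: inhibition from reduced deposited-fibronectin fluorescence.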
LGR2 inh = inhibitors of bursicon-induced LGR2 CRE-luciferase signal, primary screen, cell-based, HEK293, CRE-luciferase reporter, bursicon stimulation. inhibition, % at 9.99 µM. hit rate 0.35% among 380,000. AID 720647, 2013. Drosophila bursicon receptor LGR2 (rickets). bursicon-stimulated, 4 h;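 active = drop in luminescence signal, shown as inhibition above about 50% in the replicate tests, limit read from the data, passing the limit was not always enough; inconclusive = probably only some replicates passing the limit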;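 also: agonist challenge used bursicon conditioned medium at about half maximal strength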
The depositor's hits bear a star. Shown are actives, neighbours in structure and some others; about 2.3% of the full set was active somewhere.

Cc1ccc(NC(=O)c2ccccc2)cc1 was read as TROY signal inh -63 and TWEAK-Fn14 inh -2.
Cc1ccc(NC(=O)Nc2cccc([N+](=O)[O-])c2)cc1F was read as TROY signal inh 45, Xi reactivation 0, TWEAK-Fn14 inh 79*, FN deposit inh 3 and LGR2 inh -15.
Cc1cc(NC(=O)C2CC(=O)N(c3ccccc3C)C2)no1 (stereo unspecified) was read as TROY signal inh -7, Xi reactivation 0, EWS-Fli block -2, TWEAK-Fn14 inh 83*, FN deposit inh 1 and LGR2 inh -5.
Screening COCC(=O)N(C)C[C@@H]1Oc2cc(C3=CCCCC3)ccc2S(=O)(=O)N([C@H](C)CO)C[C@H]1C returned Xi reactivation -1, EWS-Fli block 0 and LGR2 inh 15.
Screening Clc1ccc2nc(-c3ccc4c(c3)OCO4)cn2c1 returned TROY signal inh 0, Xi reactivation 0, EWS-Fli block 46, TWEAK-Fn14 inh 73*, FN deposit inh 21 and LGR2 inh 86*.
`CCN1CCN(CCNC(=O)c2ccc3c(c2)N(Cc2ccc(F)cc2)C(=O)/C(=C/c2ccccc2)S3)CC1` gave TROY signal inh 1, Xi reactivation 0, EWS-Fli block -13, TWEAK-Fn14 inh -52, FN deposit inh 8 and LGR2 inh 24.
Screening COc1ccc(F)cc1C1=CC(=O)C[C@H](c2ccc3c(c2)OCO3)C1 returned TROY signal inh 8, Xi reactivation 0, EWS-Fli block 53*, TWEAK-Fn14 inh -8, FN deposit inh -4 and LGR2 inh 3.
`CNC[C@H]1Oc2cc(C#CCC(C)C)ccc2S(=O)(=O)N([C@H](C)CO)C[C@@H]1C` gave Xi reactivation 0, EWS-Fli block 3, FN deposit inh 0 and LGR2 inh -7.
CC(=O)c1c(OC(=O)c2ccccc2Br)ccc2c(C)cc(=O)oc12 was read as TROY signal inh 37, Xi reactivation 0, TWEAK-Fn14 inh 54*, FN deposit inh 3 and LGR2 inh -8.
`CN(C)/C=N/C(=S)Nc1ccccc1F` gave TWEAK-Fn14 inh 74*.
For Cc1nc2c(-c3ccc(Cl)cc3)cnn2c(N)c1-c1ccc(F)cc1 the results were TROY signal inh 80*, Xi reactivation 0, EWS-Fli block 1, TWEAK-Fn14 inh 95*, FN deposit inh 1 and LGR2 inh 3.
Screening O=C(c1ccccc1F)N1C[C@H]2[C@@H](c3ccccc31)[C@@H](CO)N2C(=O)C1CCCC1 returned Xi reactivation 0, EWS-Fli block 1 and LGR2 inh 11.
For Cc1ccc(C)c(/C=N/n2cc(-c3ccccc3)[nH]c2=S)c1 the results were TROY signal inh 53*, Xi reactivation 1, EWS-Fli block 32, TWEAK-Fn14 inh 14, FN deposit inh -2 and LGR2 inh -32.
For CCCCCCn1cc(CN2CC(N3CCN(CCO)CC3)CS2(=O)=O)nn1 (stereo unspecified) the results were TROY signal inh -1, Xi reactivation 0, EWS-Fli block 0, TWEAK-Fn14 inh 108*, FN deposit inh 10 and LGR2 inh -16.
For O=C1COc2ccc(-c3csc(=Nc4ccc(OC(F)F)cc4)n3CC3CCCO3)cc2N1 (stereo unspecified) the results were TROY signal inh 44 and TWEAK-Fn14 inh 47.
Screening C[C@H]1CN([C@@H](C)CO)C(=O)c2ccccc2-c2ccccc2CO[C@H]1CN(C)C(=O)Nc1ccccc1C(F)(F)F returned Xi reactivation 1, EWS-Fli block -5, FN deposit inh -2 and LGR2 inh -1.
`CN(C)S(=O)(=O)c1ccc(C(=O)NCCOc2ccccc2)cc1` gave TROY signal inh -32, TWEAK-Fn14 inh -5 and FN deposit inh -3.
`c1ccc(-c2cnn3c(-c4ccccc4)c(-c4ccccc4)nc3n2)cc1` gave TROY signal inh -44, Xi reactivation 99*, EWS-Fli block -6, TWEAK-Fn14 inh -8 and LGR2 inh -22.
C[C@H](CO)N1C[C@H](C)[C@H](CN(C)C(=O)Nc2ccc(F)cc2)OCCCC[C@H](C)Oc2ccc(NC(=O)Nc3ccc(F)cc3)cc2C1=O was read as Xi reactivation 0, EWS-Fli block -7, FN deposit inh -3 and LGR2 inh 53*.
`C[C@@H]1CN([C@@H](C)CO)S(=O)(=O)c2ccc(Br)cc2O[C@H]1CN(C)CC1CCOCC1` gave Xi reactivation -1, EWS-Fli block -8, FN deposit inh -12 and LGR2 inh -12.
Screening O=C(Nc1ccncc1)Nc1cccc(C(F)(F)F)c1 returned TROY signal inh 10, Xi reactivation 0, EWS-Fli block 18, TWEAK-Fn14 inh 20, FN deposit inh -8 and LGR2 inh 5.
`COc1ccccc1C(=O)Nc1nc(-c2ccc(S(=O)(=O)N3CCOCC3)cc2)cs1` gave TROY signal inh 65* and TWEAK-Fn14 inh 107*.
Screening C[C@H]1CCCCO[C@@H](CN(C)S(=O)(=O)c2ccc(Cl)cc2)[C@@H](C)CN([C@@H](C)CO)C(=O)c2cc(NC(=O)CCC(F)(F)F)ccc2O1 returned Xi reactivation 0, EWS-Fli block 7, FN deposit inh 1 and LGR2 inh 20.
For CC(C)c1ccc(S(=O)(=O)/N=C2\C=C(NS(=O)(=O)c3ccccc3)C(=O)c3ccccc32)cc1 the results were TROY signal inh -5, Xi reactivation 0, TWEAK-Fn14 inh 0, FN deposit inh 8 and LGR2 inh 26.
Screening Brc1ccc(N/N=C(/N=Nc2nn[nH]n2)c2ccccc2)cc1 returned TROY signal inh -46, Xi reactivation 0, EWS-Fli block -14, TWEAK-Fn14 inh 28, FN deposit inh 10 and LGR2 inh -9.
COc1ccc(/C=N/Nc2nccnc2Cl)cc1 was read as TROY signal inh 22 and TWEAK-Fn14 inh 60*.
CCOc1ccc(NC(=O)CN(C)C(=O)c2ccncc2)cc1OCC was read as TROY signal inh 5, Xi reactivation 0, EWS-Fli block 23, TWEAK-Fn14 inh 68*, FN deposit inh 14 and LGR2 inh 4.
For C[C@@H]1CCCCO[C@@H](CN(C)Cc2ccc(Cl)c(Cl)c2)[C@H](C)CN([C@H](C)CO)C(=O)c2cc(NS(=O)(=O)c3ccc(F)cc3)ccc2O1 the results were Xi reactivation 0, EWS-Fli block 27, FN deposit inh -1 and LGR2 inh 16.
`CC1(c2ccccc2)CCC(=O)NC1` (stereo unspecified) gave TROY signal inh 6, Xi reactivation 0, EWS-Fli block 8, TWEAK-Fn14 inh 6, FN deposit inh -12 and LGR2 inh 10.
`Cc1cc(NC(=O)c2cccc(COc3ccc(Br)cc3)c2)no1` gave TROY signal inh -59, Xi reactivation 0, EWS-Fli block 86*, TWEAK-Fn14 inh -29, FN deposit inh 0 and LGR2 inh -43.
